Results reported in ChEMBL document CHEMBL4665766, “Synthesis and in vitro evaluation of vanillin derivatives as multi-target therapeutics for the treatment of Alzheimer's disease” (Bioorg Med Chem Lett, 2020).
pIC50: −log10 of the molar value. The source made the active and inactive calls. The calls are words filed in the database; no cut-off is given here.

Legend:
[1] = molecular target: Cholinesterase (Equus caballus) (UniProt P81908); test: (§1) Inhibition of equine BuChE by Ellman's method
Cholinesterase (Equus caballus), sequence (P81908 whole entry): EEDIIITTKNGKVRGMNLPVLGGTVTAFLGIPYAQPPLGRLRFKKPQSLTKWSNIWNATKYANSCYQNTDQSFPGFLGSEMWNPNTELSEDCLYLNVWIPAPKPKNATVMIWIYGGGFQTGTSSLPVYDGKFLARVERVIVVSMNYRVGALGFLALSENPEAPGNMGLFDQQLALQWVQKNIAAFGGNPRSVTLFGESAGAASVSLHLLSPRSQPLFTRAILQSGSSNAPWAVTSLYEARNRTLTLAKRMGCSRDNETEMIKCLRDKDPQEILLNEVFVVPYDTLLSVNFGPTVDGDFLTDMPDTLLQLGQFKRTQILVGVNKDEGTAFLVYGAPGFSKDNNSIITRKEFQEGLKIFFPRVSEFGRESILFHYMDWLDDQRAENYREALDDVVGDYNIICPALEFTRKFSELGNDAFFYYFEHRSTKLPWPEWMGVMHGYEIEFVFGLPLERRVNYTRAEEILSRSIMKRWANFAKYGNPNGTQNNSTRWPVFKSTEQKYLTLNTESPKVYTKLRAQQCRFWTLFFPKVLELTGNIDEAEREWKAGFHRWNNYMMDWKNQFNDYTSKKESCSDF
Procedure, shortened: (§2)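 Equine serum BuChE stock at 22 U/mL in 20 mM Tris HCl (pH 7.5), diluted 3/100 before use. Methanol dilutions of compound (≤1% DMSO) were preincubated 10 min at 37°C with enzyme and 3 mM DTNB solution (phosphate/Hepes buffer, pH 7.5). Butyrylthiocholine iodide solution (15 mM) was then added, with 10 min further incubation, and absorbance was read at 415 nm. IC50 (50% activity inhibited) was taken from 3 independent experiments.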

[2] = molecular target: Acetylcholinesterase (Electrophorus electricus) (UniProt O42275); test: (§3) Inhibition of electric eel AChE by Ellman's method
Acetylcholinesterase (Electrophorus electricus), sequence (O42275 24-633 limits assumed): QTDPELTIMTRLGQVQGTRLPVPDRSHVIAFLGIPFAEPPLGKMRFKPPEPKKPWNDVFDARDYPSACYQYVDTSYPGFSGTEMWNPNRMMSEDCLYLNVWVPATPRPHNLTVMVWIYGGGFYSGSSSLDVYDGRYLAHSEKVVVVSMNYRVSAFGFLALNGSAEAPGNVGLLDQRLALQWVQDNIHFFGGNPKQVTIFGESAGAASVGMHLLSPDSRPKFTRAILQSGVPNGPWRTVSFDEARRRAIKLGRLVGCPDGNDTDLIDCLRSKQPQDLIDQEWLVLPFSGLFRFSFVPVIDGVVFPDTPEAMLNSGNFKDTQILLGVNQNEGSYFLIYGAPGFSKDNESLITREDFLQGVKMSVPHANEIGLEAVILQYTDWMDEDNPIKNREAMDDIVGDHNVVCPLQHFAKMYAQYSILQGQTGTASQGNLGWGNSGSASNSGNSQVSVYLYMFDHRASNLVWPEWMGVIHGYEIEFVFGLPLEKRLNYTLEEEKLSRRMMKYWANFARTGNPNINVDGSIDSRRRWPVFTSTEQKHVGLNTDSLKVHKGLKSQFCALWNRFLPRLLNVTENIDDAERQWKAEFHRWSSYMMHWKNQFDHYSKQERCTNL
Procedure, shortened: (§4)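 Electrophorus electricus AChE stock at 22 U/mL in 20 mM Tris HCl (pH 7.5), diluted 1/100 before use. Compound dilution series in methanol (≤1% DMSO) was preincubated with enzyme and DTNB solution (3 mM, phosphate/Hepes 0.05 M/0.09 M, pH 7.5) for 10 min at 37°C. Acetylthiocholine iodide solution (15 mM) was then added for a further 10 min, and A415 was read. IC50 is the 50% activity inhibition point, from 3 independent experiments.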

[3] = Antioxidant activity assessed as increase in total ferric ion reducing activity using FeCl3.H2O and TPTZ by measuring trolox equivalents at pH 3.6 measured at different time interval up to 150 mins by microplate reader based FRAP assay; format: functional; design: unit not given here; conditions: time min <=150
[4] = Antioxidant activity assessed as DPPH free radical scavenging activity after 1 hr by microplate reader based assay; format: functional
[5] = Antioxidant activity assessed as trolox equivalent of AAPH-induced radical scavenging activity preincubated for 10 mins followed by AAPH addition and measured every minute for 35 mins by ORAC fluorescein assay; format: functional; conditions: time min <=35
[6] = Selectivity index, ratio of IC50 for electric eel AChE to IC50 for equine BuChE
Procedure, shortened: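 Ratio of Ellman-assay IC50 values, AChE IC50 divided by BuChE IC50. Electric eel AChE was diluted 1/100 with acetylthiocholine substrate. Equine BuChE was diluted 3/100 with butyrylthiocholine substrate. Both enzymes were preincubated with compound and DTNB for 10 min at 37°C, given 10 min with substrate, and read at 415 nm.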

[7] = molecular target: Cholinesterase (Equus caballus, UniProt P81908); test: as §1; procedure, shortened: as §2
Cholinesterase, sequence (P81908 whole entry): as the sequence (P81908 whole entry) above

[8] = molecular target: Acetylcholinesterase (Electrophorus electricus, UniProt O42275); test: as §3; procedure, shortened: as §4
Acetylcholinesterase, sequence (O42275 whole entry): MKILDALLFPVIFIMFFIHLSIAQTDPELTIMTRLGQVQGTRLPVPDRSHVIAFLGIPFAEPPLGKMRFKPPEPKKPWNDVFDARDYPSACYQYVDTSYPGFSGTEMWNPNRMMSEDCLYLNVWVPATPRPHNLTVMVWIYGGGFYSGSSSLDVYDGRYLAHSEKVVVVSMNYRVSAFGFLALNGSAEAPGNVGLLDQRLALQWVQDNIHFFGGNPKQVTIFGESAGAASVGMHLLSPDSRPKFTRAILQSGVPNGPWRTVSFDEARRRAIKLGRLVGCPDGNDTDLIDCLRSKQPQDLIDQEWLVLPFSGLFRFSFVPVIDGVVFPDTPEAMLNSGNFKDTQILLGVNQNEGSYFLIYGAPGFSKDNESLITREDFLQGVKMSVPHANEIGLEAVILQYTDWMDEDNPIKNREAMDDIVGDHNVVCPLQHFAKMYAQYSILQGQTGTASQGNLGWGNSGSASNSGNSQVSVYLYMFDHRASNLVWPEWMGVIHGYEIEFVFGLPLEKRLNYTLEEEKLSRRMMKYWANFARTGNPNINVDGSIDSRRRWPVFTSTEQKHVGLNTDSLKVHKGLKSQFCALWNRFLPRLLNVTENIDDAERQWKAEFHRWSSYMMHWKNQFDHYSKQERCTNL

[9] = Potency index, ratio of trolox to test compound for antioxidant activity assessed as trolox equivalent of AAPH scavenging activity by ORAC fluorescein assay; format: functional
Procedure, shortened: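 Compounds from 10 mM DMSO stocks and Trolox diluted in 75 mM phosphate buffer, pH 7.4. […] with 25 nM sodium fluorescein (solution concentration), then 0.15 M AAPH solution added. Fluorescence (ex 485, em 525 nm) […]. TE from comparing the slopes of Trolox and compound calibration curves; mean ± SD of 3 independent experiments.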

[10] = Potency index, ratio of test compound trolox equivalent to vanillin trolox equivalent for antioxidant activity assessed as ferric ion reducing activity by FRAP assay; format: functional
[11] = molecular target: Cholinesterase (Equus caballus) (UniProt P81908); test: Potency index, ratio of neostigmine IC50 to test compound IC50 for inhibition of equine BuChE
[12] = molecular target: Cholinesterase (Equus caballus) (UniProt P81908); test: Potency index, ratio of rivastigmine IC50 to test compound IC50 for inhibition of equine BuChE

For COc1cc(C=O)ccc1O [VANILLIN], the inhibition [1] was “inactive”, the inhibition [2] was “inactive” and the Activity [3] was 0.02. It also gave a pIC50 [4] of 2.10 and an Activity [5] of 2.2.

Work on COc1cc(CNCCCCCCN2C(=O)c3ccccc3C2=O)ccc1O yielded a Ratio IC50 [6] of 12.6, a pIC50 [7] of 6.43 and a pIC50 [8] of 5.33. For the same compound, the Activity [3] was 0.23, the pIC50 [4] was 4.08 and the Activity [5] was 13.2.

Compound COc1cc(CNCCCCCCCN2C(=O)c3cccc4cccc(c34)C2=O)ccc1O has a Ratio IC50 [6] of 2.22, a pIC50 [7] of 5.82 and a pIC50 [8] of 5.48. It also gave an Activity [3] of 0.34, a pIC50 [4] of 4.15 and an Activity [5] of 6.7.

With COc1cc(CNCCCCN2C(=O)c3cccc4cccc(c34)C2=O)ccc1O the Ratio IC50 [6] was 15.2, the pIC50 [7] was 6.05 and the pIC50 [8] was 4.86. For the same compound, the Activity [3] was 0.26, the pIC50 [4] was 4.21 and the Activity [5] was 8.1.

In the case of CN(C)C(=O)Oc1cccc([N+](C)(C)C)c1 [NEOSTIGMINE], the Ratio IC50 [6] was 2.56, the pIC50 [7] was 5.53 and the pIC50 [8] was 5.12.

COc1cc(CN(CCCN2C(=O)c3cccc4cccc(c34)C2=O)Cc2ccc(O)c(OC)c2)ccc1O showed a Ratio [9] of 10, a Ratio [10] of 25 and a Ratio IC50 [11] of 10. The Ratio IC50 [12] was 3, the Ratio IC50 [6] was 53.1 and the pIC50 [7] was 6.57. For the same compound, the pIC50 [8] was 4.84, the Activity [3] was 0.49 and the pIC50 [4] was 4.78. For the same compound, the Activity [5] was 9.43.

COc1cc(CNCCCNC(=O)c2ccccc2CO)ccc1O gave an Activity [3] of 0.96 and a pIC50 [4] of 3.95.
